# High-throughput results as filed in PubChem BioAssay.
# DTT redox prof: compounds producing H2O2 with reducing agent – biochemical, NIH compound library profiling, artefact control for MLSCN library redox annotation, primary screen; DTT-dependent redox cycling H2O2, phenol red/HRP absorbance; 100% = 100 µM peroxide control, 0% = buffer; activation, % at 10 µM; 0.03% of 200,000 active;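 active means activation of at least 50% relative to the plate's high and low controls in the primary single-dose screen; inactive means activation below 50%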;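 further: compound incubated with DTT at 0.8 mM final as the reducing agent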
# Lipid droplet: hepatic lipid droplet formation modulation; AML12 mouse hepatocytes, oleate lipid droplets, BODIPY imaging; inhibition, % at 6.5 µM; 0.4% of 240,000 active; AID 1656;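 active means lipid droplet intensity inhibited by at least 50%, with more than 500 cells counted; inconclusive means wells with under 300 cells, treated as cytotoxic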
#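 Assay system: AML12 hepatocytes (mouse) / Also added: 100 µM oleic acid challenge / Times: overnight treatment with compound plus oleate / Detection: high-content imaging of BODIPY-stained droplets and DAPI nuclei / Evaluation: % inhibition of lipid droplet signal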
# Lmaj promast: reduces viability of Leishmania major promastigotes; inhibition, % at 10 µM; resazurin fluorescence viability; AID 1063; 9% of 200,000 active; in the data active means inhibition above about 50%;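 further: promastigotes grown with compound for 44 hours at 28 °C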
# MPTP block: blocks calcium-induced mitochondrial swelling; isolated mouse mitochondria, Ca2+ swelling absorbance, 30 min; inhibition, % at 10 µM; 1.4% of 360,000 active; AID 602449;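 active means inhibition of 50% or more, scaled per plate between neutral and stimulator controls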;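 further: 0% = DMSO wells given calcium and 100% = 1 mM EGTA wells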
# T cruzi inh: blocks replication of Trypanosoma cruzi. T. cruzi beta-gal in NIH3T3, luminescence, 90 h. 1.4% of 300,000 active. inhibition, % (concentration not given with the values). AID 1885;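 active means mean inhibition across valid replicates above about 55%, limit read from the data; inconclusive means mean below that limit but half or more replicates reach it; inactive means mean below it, under half of replicates reach it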;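 further: signal also drops with host cell toxicity which is not excluded here; 0% = plate median of DMSO wells and 100% = zero luminescence signal; higher percent means less beta-gal luminescence so fewer parasites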
#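 Material: NIH/3T3 host cells with β-galactosidase reporter T. cruzi; Input: 5,000 host fibroblasts per well; Medium: DMEM, 2% fetal bovine serum; Compound: 50 nL DMSO compound solution per well; Schedule: 3 h host attachment, then at least 90 h co-culture; Detection: luminescent β-galactosidase signal after 60 min lysis.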
# Active calls of the source: *; ? = inconclusive; / = no result shown. Only a selection was taken, and hits are over-represented in it overall.
SMILES,DTT redox prof,Lipid droplet,Lmaj promast,MPTP block,T cruzi inh
CCOc1ccc2nc(NC(=O)C3CCN(c4cnccn4)CC3)sc2c1,2.4,/,70.1*,2.8,60.7*
Cc1ccc2nc(C)cc(Nc3ccc4c(c3)OCCO4)c2c1,-0.3,/,100.4*,1.7,26.0
COc1ccccc1NC(=O)/C(C#N)=C/c1c(C)nn(-c2ccc(F)cc2)c1Cl,0.8,12.7,0.9,0.4,-15.1
O=C(CCCSc1ccccc1)Nc1nc(-c2ccccn2)cs1,0.0,15.3,100.3*,-3.6,-6.7
O=C(Cc1ccc(F)cc1)Nc1ccc(S(=O)(=O)N2CCCCC2)cc1,0.0,9.5,1.7,-1.0,8.7
Oc1c(C=Nc2cccc3cccnc23)sc2ccccc12,-0.7,3.3,99.2*,/,54.9*
COc1ccc(C2/C(=C(/O)c3ccc4c(c3)CC(C)O4)C(=O)C(=O)N2CCCn2ccnc2)cc1OC (stereo unspecified),/,/,/,-0.9,/
CN1CCN(C(=O)c2cc(Cl)ccc2NC(=O)c2ccc(Cl)cc2Cl)CC1,/,-4.8,/,1.4,-7.4
Cc1ccc(NC(=O)CSc2nc3ccccc3c(=O)n2CCCN2CCCCC2)cc1C,0.0,/,100.4*,-3.3,47.9
O=C(Nc1nccs1)c1cn(-c2ccccc2)nc1-c1ccccc1,0.1,0.1,26.3,-1.8,3.4
CCC(C)(C)NC(=O)C(c1ccc(OC)cc1)N(C(=O)CCC(=O)Nc1cc(C)on1)C1CC1 (stereo unspecified),/,7.6,/,-0.4,4.3
O=C(c1ccc(S(=O)(=O)NCc2ccco2)cc1)N1CCN(Cc2ccc3c(c2)OCO3)CC1,-0.3,14.8,87.8*,-1.7,2.6
Cn1c(CN2CCCC(C(=O)c3ccc4c(c3)OCO4)C2)nc2ccccc21 (stereo unspecified),-0.7,12.0,34.9,0.6,72.7*
Cc1ccc(-c2nnc3c4ccccc4c(C)nn23)cc1NC(=O)c1ccco1,-2.7,/,13.1,/,/
COc1ccc(NS(=O)(=O)c2cccs2)cc1S(=O)(=O)N1CCOCC1,/,14.0,/,3.5,-3.2
CCCN(C(=O)COC(=O)CNC(=O)c1ccc2ccccc2c1)c1c(N)n(Cc2ccccc2)c(=O)[nH]c1=O,/,/,/,-0.4,-5.9
O=S(=O)(c1ccc(Cl)c(Cl)c1)c1snnc1-c1ccccc1,0.2,-24.0,99.5*,5.4,-21.9
CC(C)C[C@@H](COc1ccccc1)N1CCN(Cc2ccccc2)CCC1=O,/,/,/,/,5.0
COc1ccc(Nc2nc(N3CCN(S(C)(=O)=O)CC3)nc3ccccc23)c(OC)c1,/,/,/,0.7,9.3
Cc1nc(C)c(C(=O)NCc2ccc(Cl)cc2)o1,-0.1,/,1.2,14.4,-20.0
CCOC(=O)C1CCCN(Cc2ccccc2OCC)C1 (stereo unspecified),3.3,-7.0,13.1,-1.0,20.4
Cc1ccc(-c2csc(NC(=O)CCCc3cccs3)n2)cc1,0.0,-5.5,9.0,1.9,-3.9
O=S(=O)(c1cccc(NC(=S)Nc2ccc(Br)cc2Cl)c1)N1CCOCC1,2.0,/,51.8*,-5.5,-15.9
Cc1ccc(OCc2ccc(C(=O)Nc3c(C)nn(Cc4c(F)c(F)c(F)c(F)c4F)c3C)o2)c([N+](=O)[O-])c1,-4.2,/,91.6*,2.2,/
CN(C)c1ccc(NC(=O)Cn2ncn3c(cc4ccccc43)c2=O)cc1,0.9,/,57.9*,-0.9,42.9
SMILES,DTT redox prof,Lipid droplet,Lmaj promast,MPTP block,T cruzi inh
COc1cc(CNC2CCCCCCC2)cc(Cl)c1OC,/,-15.9,/,2.1,27.6
CCN(CC(=O)Nc1ccc(S(=O)(=O)N2CCCCC2)cc1)Cc1ccccc1,/,/,/,1.7,5.4
NC(=O)N/N=C/c1cc(Br)ccc1OCC(=O)NCc1ccccc1,0.1,-9.7,-4.0,-0.5,3.3
O=S(=O)(c1ccc(F)cc1)N1CCC(N2CCCCCC2)CC1,-3.3,/,98.0*,-1.4,-13.6
N#CC(c1cccc(C(F)(F)F)c1)(c1ncc(C(F)(F)F)cc1Cl)N1CCOCC1 (stereo unspecified),-6.8,/,96.1*,7.5,6.2
N#C/C(=N\Nc1ccc(Cl)cc1)C(=N)N1CCCCC1,1.0,/,72.7*,4.0,16.2
CN(C)CCOCCOc1ccc(Cl)cc1C(C)(C)C,-1.8,-1.3,97.7*,1.8,24.0
Cc1cc(C)c(NC(=S)N(Cc2cccnc2)Cc2ccco2)c(C)c1,-0.4,-1.2,87.5*,14.7,51.1
CCN(CC)CCNc1ncnc2c1sc1nc(N3CCOCC3)c3c(c12)CC(C)(C)SC3,1.5,/,100.5*,-7.5,39.7
CN(Cc1c(F)cccc1Cl)C(=O)CNC(=O)c1sc2ccccc2c1Cl,/,/,/,-0.8,37.5
Cc1ccc(C)c(CN2C(=O)COc3ccc(C(=O)c4ccccc4C(=O)O)cc32)c1,-1.6,-5.4,100.2*,-0.5,26.3
CCN(CC)CCNC(=O)C(=O)Nc1cc2c3c(c1)CCC(=O)N3CCC2,/,20.0,/,1.7,1.2
Oc1ccc(C[C@@H]2CNCCN2CC2CCCCC2)cc1,/,/,/,2.6,9.3
Fc1ccc(OCCCCCCN2CCCC2)cc1,-3.8,/,95.1*,1.2,53.3
CC1=C(C(=O)Nc2ccccc2)C(c2ccncc2)C(C#N)=C(SCC(=O)NC(C)C)N1 (stereo unspecified),-0.3,14.2,89.0*,-0.2,14.0
COc1ccc(CN2CCSCC2)cc1C,0.2,9.5,78.4*,-0.8,-11.4
Cc1ccc(S(=O)(=O)c2c(CO)c(-c3ccccc3)nn2C)cc1,-1.8,-1.0,3.1,-0.1,-11.4
c1ccc(CCNc2nc(-c3ccncc3)cs2)cc1,0.0,-16.8,3.5,-0.1,83.0*
CC(=O)OCC1CC(COC(C)=O)C(COC(C)=O)CC1COC(C)=O (stereo unspecified),/,/,/,1.8,/
CSc1cccc(NC(=S)N2CCCN(Cc3cccc(Cl)c3)C2)c1,-0.7,-14.3,90.0*,39.3,42.7
CC1CN(C2CCN(S(=O)(=O)c3ccc4ccccc4c3)CC2)CC(C)O1 (stereo unspecified),-0.7,/,93.8*,0.9,9.5
O=C(N/N=C/c1ccc(-c2ccccc2Cl)o1)c1ccccc1,-0.5,22.6,36.7,26.6,75.0*
CCN(CC)CCCN(C(=O)c1ccco1)c1nc(-c2ccc(C)cc2)cs1,0.2,-7.6,71.7*,6.0,32.8
CSc1ncccc1C(=O)Nc1nc2c(C)cccc2s1,0.1,-0.9,69.5*,4.1,-8.0
COc1cccc2c1C(=O)c1c(O)c3c(c(O)c1C2=O)C[C@@](O)(C(C)=O)C[C@@H]3O[C@H]1C[C@H](N)[C@H](O)[C@H](C)O1,3.1,?,100.3*,23.6,/
COc1ccc(C(C(=O)NC(C)(C)C)n2c(-c3ccc(C(F)(F)F)cc3)nc3ccccc32)cc1 (stereo unspecified),/,/,/,1.7,/
COc1cc(C(=O)NC(=S)NNC(=O)c2cnccn2)cc(OC)c1OC,-0.2,1.7,100.4*,1.6,-18.2
CC(OC(=O)c1cccc(S(=O)(=O)N2CCCC2)c1)C(=O)c1ccccc1 (stereo unspecified),/,-4.0,/,0.7,2.7
Brc1ccc(Oc2ncc(CN3CCN(c4ccccc4)CC3)s2)cc1,0.2,9.9,-4.0,0.6,0.7
